Measured values: ChEMBL document CHEMBL1134485, “Diguanidino and "reversed" diamidino 2,5-diarylfurans as antimicrobial agents” (2001)
Values after ≈ are worked out from the molar mass of the structure shown.

Tests used:
Aspergillus fumigatus [1] = experiment: In vitro minimum fungicidal concentration required to inhibit Aspergillus fumigatus(MFC); format: functional
Procedure, shortened: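 Mould MFC: 100 µL aliquots from macrodilution tubes (RPMI 1640/MOPS pH 7.0, 0.5 × 10³ to 2.5 × 10³ CFU/mL conidial inoculum, 30 °C, 48-72 h, drug 100 to 0.09 µg/mL) showing complete growth inhibition plated on Sabouraud agar; MFC taken as lowest drug concentration giving three or fewer colonies.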

Aspergillus fumigatus [2] = experiment: Antimicrobial activity against Aspergillus fumigatus (MIC); format: functional
Candida albicans [3] = experiment: In vitro minimum fungicidal concentration against Candida albicans.; format: functional
Procedure, shortened: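 Yeast MFC: after broth macrodilution (RPMI 1640/MOPS pH 7.0, 0.5 × 10³ to 2.5 × 10³ CFU/mL, 35 °C, 48 h or 72 h for C. neoformans, drug 100 to 0.09 µg/mL), 100 µL from tubes with complete inhibition plated on Sabouraud agar; lowest concentration yielding three or fewer colonies recorded.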

Candida albicans [4] = experiment: In vitro minimum inhibitory concentration against Candida albicans.; format: functional
[5] = system: Mycobacterium tuberculosis; experiment: In vitro minimum inhibitory concentration required to inhibit Mycobacterium tuberculosis; format: functional
Procedure, shortened: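 M. tuberculosis H37Rv grown in BACTEC 12B medium; fluorometric broth microdilution (Microplate Alamar Blue Assay). […] MIC = lowest concentration reducing relative fluorescence units by ≥90% relative to control culture. Testing done by TAACF.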

Nucleic Acid [6] = system: Nucleic Acid
Nucleic Acid [7] = system: Nucleic Acid; remark: listed apart in the source
Nucleic Acid [8] = experiment: DNA binding affinity to poly dA.dT; format: nucleic-acid assay

Row | SMILES | MFC (Aspergillus fumigatus [1]) | MIC (Aspergillus fumigatus [2]) | MFC (Candida albicans [3]) | MIC (Candida albicans [4]) | MIC [5] | ΔTm (Nucleic Acid [6]) | ΔTm (Nucleic Acid [7]) | ΔTm (Nucleic Acid [8])
1 | Cl.Cl.N=C(N)Nc1ccc(-c2ccc(-c3ccc(NC(=N)N)cc3C(F)(F)F)o2)c(C(F)(F)F)c1 | 100 µg/mL | 100 µg/mL | 10 µg/mL | 10 µg/mL | 8 µg/mL | 5.9 | 0 | 
2 | N=C(N)c1ccc(-c2ccc(-c3ccc(C(=N)N)cc3)o2)cc1 [FURAMIDINE] |  |  | 25 µg/mL (≈ 82.1 µM) | 6.25 µg/mL (≈ 20.5 µM) |  | 25 | 11.7 | 
3 | OC(Cn1cncn1)(Cn1cncn1)c1ccc(F)cc1F [FLUCONAZOLE] |  |  | 25 µg/mL (≈ 81.6 µM) | 6.25 µg/mL (≈ 20.4 µM) |  |  |  | 
4 | Cc1cc(NC(=N)c2ccccn2)ccc1-c1ccc(-c2ccc(NC(=N)c3ccccn3)cc2C)o1 | 100 µg/mL (≈ 206 µM) | 10 µg/mL (≈ 20.6 µM) | 10 µg/mL (≈ 20.6 µM) | 10 µg/mL (≈ 20.6 µM) | ≤ 1 µg/mL | 22.6 | 8.9 | 
5 | Cc1cc(NC(=N)c2ccccn2)cc(C)c1-c1ccc(-c2c(C)cc(NC(=N)c3ccccn3)cc2C)o1 | > 100 µg/mL | 10 µg/mL (≈ 19.4 µM) | > 100 µg/mL | 10 µg/mL (≈ 19.4 µM) |  | 5.7 | 1.2 | 
6 | Cc1cc(NC(=N)c2ccccc2)ccc1-c1ccc(-c2ccc(NC(=N)c3ccccc3)cc2C)o1 |  |  | 6.25 µg/mL (≈ 12.9 µM) | 3.12 µg/mL (≈ 6.44 µM) | 3.13 µg/mL (≈ 6.46 µM) | 24.9 | 7.8 | 
7 | CC(=N)Nc1ccc(-c2ccc(-c3ccc(NC(C)=N)cc3)o2)cc1 | > 100 µg/mL | 100 µg/mL (≈ 301 µM) |  | > 100 µg/mL |  | 15.9 | 6 | 
8 | Cc1cc(NC(=N)c2ccc3ccccc3n2)ccc1-c1ccc(-c2ccc(NC(=N)c3ccc4ccccc4n3)cc2C)o1 |  | 100 µg/mL (≈ 170 µM) | 100 µg/mL (≈ 170 µM) | 100 µg/mL (≈ 170 µM) |  |  | 1.1 | 7.5
9 | Cc1cc(NC(=N)N)cc(C)c1-c1ccc(-c2c(C)cc(NC(=N)N)cc2C)o1 |  |  |  |  |  | 2.7 | 1.4 | 
10 | N=C(Nc1ccc(-c2ccc(-c3ccc(NC(=N)C4CCCCC4)cc3)o2)cc1)C1CCCCC1 | > 100 µg/mL | 100 µg/mL (≈ 213 µM) |  | > 100 µg/mL | ≤ 6.25 µg/mL | 26.7 | 12.8 | 
